# Source: ChEMBL document CHEMBL5058577, “EUbOPEN Chemogenomics Library 2 (Multiplex)” (2022)
# Test system: HEK-293T
# Assay: Multiplex assay against HEK293T
# Format: toxicity, cell-based
# Conditions: human
# Procedure, shortened: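 Live cells were stained at seeding with Hoechst33342, BioTracker Green Microtubule Cytoskeleton Dye, MitoTracker Red and Annexin V Alexa Fluor 680. Following compound addition, they were imaged on a CQ1 microscope at 37°C and 5% CO2 and gated by CellPathfinder machine learning into Hoechst high-intensity objects or normal cells, with normal cells split into healthy, pyknosed or fragmented nuclei and pyknosed cells into mitotic or apoptotic. Tubulin, mitochondrial-mass and membrane-permeability phenotypes are per cents of healthy-nucleus cells.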
# [1] = 12 h, 1 µM, compound concentration 1 uM, replicate 1
# [2] = 12 h, 1 µM, compound concentration 1 uM, replicate 2
# [3] = 12 h, 10 µM, compound concentration 10 uM, replicate 1
# [4] = 12 h, 10 µM, compound concentration 10 uM, replicate 2
# [5] = 24 h, 1 µM, compound concentration 1 uM, replicate 1
# [6] = 24 h, 1 µM, compound concentration 1 uM, replicate 2
# [7] = 24 h, 10 µM, compound concentration 10 uM, replicate 1
# [8] = 24 h, 10 µM, compound concentration 10 uM, replicate 2
# [9] = 48 h, 1 µM, compound concentration 1 uM, replicate 1
# [10] = 48 h, 1 µM, compound concentration 1 uM, replicate 2
# [11] = 48 h, 10 µM, compound concentration 10 uM, replicate 1
# [12] = 48 h, 10 µM, compound concentration 10 uM, replicate 2
structure (smiles),measurement,setting,value
CCCC(CCC)C(=O)O [VALPROIC ACID],Population Apoptotic (%),[1],39%
same,Population Fragmented Nuclei (%),[1],6%
same,Population Healthy Nuclei (%),[1],81%
same,Population Hoechst High Intensity Objects (%),[1],6%
same,Population Membrane Permeable-Phenotype (%),[1],0%
same,Population Mitochondria Different-Phenotype (%),[1],29%
same,Population Mitotic Cells (%),[1],60%
same,Population Normal (%),[1],93%
same,Population Pyknosed Nuclei (%),[1],12%
same,Population Tubulin-Different-Phenotype (%),[1],20%
same,Total Cell Count,[1],513
same,Population Apoptotic (%),[2],28%
same,Population Fragmented Nuclei (%),[2],5%
same,Population Healthy Nuclei (%),[2],79%
same,Population Hoechst High Intensity Objects (%),[2],5%
same,Population Mitochondria Different-Phenotype (%),[2],46%
same,Population Mitotic Cells (%),[2],71%
same,Population Normal (%),[2],94%
same,Population Pyknosed Nuclei (%),[2],15%
same,Population Tubulin-Different-Phenotype (%),[2],16%
same,Total Cell Count,[2],367
same,Population Apoptotic (%),[3],34%
same,Population Fragmented Nuclei (%),[3],6%
same,Population Healthy Nuclei (%),[3],82%
same,Population Hoechst High Intensity Objects (%),[3],6%
same,Population Membrane Permeable-Phenotype (%),[3],0%
same,Population Mitochondria Different-Phenotype (%),[3],40%
same,Population Mitotic Cells (%),[3],66%
same,Population Normal (%),[3],93%
same,Population Pyknosed Nuclei (%),[3],11%
same,Population Tubulin-Different-Phenotype (%),[3],26%
same,Total Cell Count,[3],455
same,Population Apoptotic (%),[4],44%
same,Population Fragmented Nuclei (%),[4],7%
same,Population Healthy Nuclei (%),[4],81%
same,Population Mitochondria Different-Phenotype (%),[4],49%
same,Population Mitotic Cells (%),[4],55%
same,Population Tubulin-Different-Phenotype (%),[4],20%
same,Total Cell Count,[4],446
same,Population Apoptotic (%),[5],28%
same,Population Fragmented Nuclei (%),[5],8%
same,Population Healthy Nuclei (%),[5],78%
same,Population Hoechst High Intensity Objects (%),[5],4%
same,Population Membrane Permeable-Phenotype (%),[5],1%
same,Population Mitochondria Different-Phenotype (%),[5],22%
same,Population Mitotic Cells (%),[5],71%
same,Population Normal (%),[5],95%
same,Population Pyknosed Nuclei (%),[5],12%
same,Population Tubulin-Different-Phenotype (%),[5],16%
same,Total Cell Count,[5],663
same,Population Apoptotic (%),[6],45%
same,Population Fragmented Nuclei (%),[6],6%
same,Population Healthy Nuclei (%),[6],83%
same,Population Membrane Permeable-Phenotype (%),[6],0%
same,Population Mitochondria Different-Phenotype (%),[6],26%
same,Population Mitotic Cells (%),[6],54%
same,Population Pyknosed Nuclei (%),[6],9%
same,Population Tubulin-Different-Phenotype (%),[6],10%
same,Total Cell Count,[6],469
same,Population Apoptotic (%),[7],28%
same,Population Fragmented Nuclei (%),[7],9%
same,Population Healthy Nuclei (%),[7],81%
same,Population Hoechst High Intensity Objects (%),[7],4%
same,Population Membrane Permeable-Phenotype (%),[7],0%
same,Population Mitochondria Different-Phenotype (%),[7],16%
same,Population Mitotic Cells (%),[7],71%
same,Population Normal (%),[7],95%
same,Population Pyknosed Nuclei (%),[7],9%
same,Population Tubulin-Different-Phenotype (%),[7],15%
same,Total Cell Count,[7],649
same,Population Apoptotic (%),[8],23%
same,Population Fragmented Nuclei (%),[8],8%
same,Population Healthy Nuclei (%),[8],86%
same,Population Hoechst High Intensity Objects (%),[8],3%
same,Population Mitochondria Different-Phenotype (%),[8],30%
same,Population Mitotic Cells (%),[8],76%
same,Population Normal (%),[8],96%
same,Population Pyknosed Nuclei (%),[8],5%
same,Population Tubulin-Different-Phenotype (%),[8],11%
same,Total Cell Count,[8],593
same,Population Apoptotic (%),[9],19%
same,Population Fragmented Nuclei (%),[9],14%
same,Population Healthy Nuclei (%),[9],78%
same,Population Hoechst High Intensity Objects (%),[9],2%
same,Population Membrane Permeable-Phenotype (%),[9],3%
same,Population Mitochondria Different-Phenotype (%),[9],11%
same,Population Mitotic Cells (%),[9],80%
same,Population Normal (%),[9],97%
same,Population Pyknosed Nuclei (%),[9],6%
same,Population Tubulin-Different-Phenotype (%),[9],9%
same,Total Cell Count,[9],1112
same,Population Apoptotic (%),[10],36%
same,Population Fragmented Nuclei (%),[10],10%
same,Population Healthy Nuclei (%),[10],81%
same,Population Hoechst High Intensity Objects (%),[10],3%
same,Population Membrane Permeable-Phenotype (%),[10],1%
same,Population Mitochondria Different-Phenotype (%),[10],17%
same,Population Mitotic Cells (%),[10],63%
same,Population Normal (%),[10],96%
same,Population Pyknosed Nuclei (%),[10],8%
same,Population Tubulin-Different-Phenotype (%),[10],10%
same,Total Cell Count,[10],700
same,Population Apoptotic (%),[11],21%
same,Population Fragmented Nuclei (%),[11],15%
same,Population Healthy Nuclei (%),[11],79%
same,Population Hoechst High Intensity Objects (%),[11],3%
same,Population Membrane Permeable-Phenotype (%),[11],1%
same,Population Mitochondria Different-Phenotype (%),[11],11%
same,Population Mitotic Cells (%),[11],78%
same,Population Normal (%),[11],96%
same,Population Pyknosed Nuclei (%),[11],5%
same,Population Tubulin-Different-Phenotype (%),[11],9%
same,Total Cell Count,[11],1088
same,Population Apoptotic (%),[12],27%
same,Population Fragmented Nuclei (%),[12],13%
same,Population Healthy Nuclei (%),[12],82%
same,Population Hoechst High Intensity Objects (%),[12],1%
same,Population Membrane Permeable-Phenotype (%),[12],2%
same,Population Mitochondria Different-Phenotype (%),[12],12%
same,Population Mitotic Cells (%),[12],72%
same,Population Normal (%),[12],98%
same,Population Pyknosed Nuclei (%),[12],4%
same,Population Tubulin-Different-Phenotype (%),[12],6%
same,Total Cell Count,[12],947
